Lmaj promast – reduces viability of Leishmania major promastigotes; inhibition, % at 10 µM; resazurin fluorescence viability; hit rate 9% among 200,000; in the data active = inhibition above about 50%;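 also: promastigotes grown with compound for 44 hours at 28 °C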
HSF-1 act – increases HSF-1 driven luciferase reporter signal | NIH3T3-HGL HSF-1 luciferase reporter, MG132, 8 h; 100% = twice DMSO control signal | activation, % at 9 µM | hit rate 1.7% among 300,000;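 active = mean replicate activation of at least 50% with a set share of replicates each reaching 50%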;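 also: 0% = median of the neutral control wells and 100% = twice that signal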
Hsp70 activator – switches on Hsp70 transcription. HeLa Hsp70 promoter luciferase reporter, luminescence; scaled: vehicle 0, proteasome-inhibitor control 100%. activation, % at 10 µM. hit rate 0.04% among 200,000. AID 1203;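 active = activation above the mean across all tested compounds plus 3 SD, cutoff set per campaign, cut at about 5.5% in these data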;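 also: 100% = MG132 at 30 µM as the positive control and 0% = DMSO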
HSF1 inhib – HSF1 inhibition; NIH3T3-HGL HSE-luciferase, MG132-induced, luminescence 8 h; hits give low values; activity change, negative = inhibition, % at 7.5 µM (by protocol); hit rate 0.77% among 300,000; AID 2098;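 active = more than half of replicate wells show activity change below -50%, luminescence cut by over half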;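 also: luciferase reports HSF-1 transcriptional activity via heat shock element; 0% = median of DMSO wells and -100% = zero luminescence signal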
T cruzi repl – T. cruzi replication inhibition | T. cruzi beta-gal in NIH3T3, luminescence, 90 h | inhibition, % (test concentration not listed) | hit rate 1.4% among 300,000;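 active = mean inhibition across valid replicates above about 55%, limit read from the data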;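 also: signal also drops with host cell toxicity which is not excluded here; 0% = plate median of DMSO wells and 100% = zero luminescence signal; higher percent means less beta-gal luminescence so fewer parasites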
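System: mouse NIH/3T3 fibroblasts infected with β-gal-expressing T. cruzi Tulahuen C4 / Input: NIH/3T3 cells, 5,000 per well / Buffer or medium: Low-serum DMEM with 2% FBS / Probe or stimulus: 5000 reporter trypomastigotes per well / Schedule: ≥90 h infection period, 3 h prior cell attachment / Measured by: GalScreen luminescence, 60 min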
* marks the source's active call; other numbers are inactive results; u = inconclusive; x = not tested or not shown. Only a selection was taken, and hits are over-represented in it overall.

SMILES | Lmaj promast | HSF-1 act | Hsp70 activator | HSF1 inhib | T cruzi repl
COc1ccc(NC(=O)CSc2nc(C)cs2)c(OC)c1 | 1.9 | 21.8 | -0.2 | 2.0 | -12.1
O=C(Nc1ccccc1)c1ccccc1OCc1ccc(F)cc1 | x | 21.2 | x | 20.2 | 9.2
COc1cccc(C=O)c1OCCCOc1cccc2cccnc12 | x | 53.4* | x | 42.8 | -4.3
CCN(C(=O)CCN1C(=O)/C(=C/c2ccccc2)SC1=S)C1CCS(=O)(=O)C1 (configuration not stated) | x | -1.1 | x | -0.4 | -8.2
COc1ccc(C(=O)N2CCN(C3CCC(c4ccccc4)CC3)CC2)cc1OC (configuration not stated) | 88.5* | -13.4 | -0.2 | -0.1 | 39.8
COc1cc(C(=O)OCc2ccc(C)cc2)cc(NC(=O)c2cccs2)c1OC | 54.5* | 6.0 | -0.3 | 9.2 | -5.1
O=C(CNCc1ccccc1)Nc1ccc(Cl)cc1 | x | 12.2 | x | -3.3 | -10.5
COc1ccc(CCC(C)NCC2CCCCC2)cc1 (configuration not stated) | 86.6* | 2.3 | -0.3 | 2.2 | -4.9
C=CCn1c(=O)/c(=C/c2ccc(F)cc2)s/c1=C(\C#N)c1nnc2n1CCCCC2 | 61.1* | 32.0 | -0.3 | 24.3 | 19.7
c1ccn2c(SCc3ccc4c(c3)OCO4)nnc2c1 | -6.8 | -72.9 | 0.3 | -65.3* | -13.2
CC1(C)CC(=O)C(N=Nc2ccc(OC(F)F)cc2)=C(O)C1 | -4.5 | -63.8 | 0.1 | -56.1* | -10.9
O=C(CSc1ccc2ccccc2n1)N1CCC(c2noc3ccc(F)cc23)CC1 | 6.1 | 12.4 | 0.1 | 11.2 | 27.6
CC[n+]1c(/C=C2\C=C(C)CC(C)(C)C2)sc2ccccc21 | 100.2* | 85.1* | -0.6 | 66.6 | 45.8
CCOC(=O)C1CCN(Cc2ccc(OC)c(OCc3ccccc3)c2)CC1 | x | 19.0 | x | -2.8 | -34.9
O=[N+]([O-])c1ccc(N=Cc2sc3ccccc3c2O)cc1 | 38.5 | -87.0 | -0.3 | -84.1* | -28.6
COc1ccc(N2CC(C(=O)Nc3ccc(S(=O)(=O)N4CCCCC4)cc3)CC2=O)cc1 (configuration not stated) | x | -0.8 | x | -3.1 | 6.9
COC(=O)Nc1ccc(S(=O)(=O)NNC(=O)c2c(O)c3ccccc3n(C)c2=O)cc1 | x | -10.8 | x | -2.4 | -8.1
O=C(COC(=O)c1cc(-c2cccc3ccccc23)nc2ccccc12)NC1CCS(=O)(=O)C1 (configuration not stated) | 69.2* | 0.9 | -0.3 | 0.8 | -11.4
CN1CCN(CCCNC(=O)c2ccc3c(c2)N(Cc2ccccc2)CCS3)CC1 | 80.3* | -0.3 | -0.2 | 2.1 | -5.9
CC(=O)c1ccc(NC(=O)CSc2nc(C3CC3)nc3ccccc23)cc1 | x | 32.7 | x | 47.0 | 6.6
CCN(CC)S(=O)(=O)c1ccc(N=NC2=C(O)CC(C)(C)CC2=O)cc1 | 79.6* | 32.1 | 0.0 | 0.0 | -0.5
CN(C)c1ccc(C(C(=O)NC2CCCCC2)N(Cc2ccco2)C(=O)c2snc(C(N)=O)c2N)cc1 (configuration not stated) | x | 37.5 | x | 4.1 | 22.1
CCC(C)(C)NC(=O)CCCSc1nc2ccccc2[nH]1 | x | 10.7 | x | -0.5 | -6.8
Cc1ccc(NC(=O)CN(C)C(=O)CCC(=O)c2cccs2)cc1 | -4.2 | -1.3 | -0.3 | 4.0 | -10.3
OCCCCNCc1cc(Br)ccc1OCc1ccccc1F | 11.3 | 5.4 | -0.3 | 2.9 | 0.8
SMILES | Lmaj promast | HSF-1 act | Hsp70 activator | HSF1 inhib | T cruzi repl
CCOC(=O)c1[nH]c2c(c1-c1ccccc1)C(=O)CC(c1ccc(OC)c(OC)c1)C2 (configuration not stated) | 53.9* | -3.2 | 0.0 | 0.3 | 7.9
CCC(=O)Oc1cccc(C(=O)Nc2cccc(NC(=O)c3ccco3)c2)c1 | x | -13.7 | x | -9.4 | -17.3
CC(=O)N1CCN(c2ccc(NC(=O)c3ccc([N+](=O)[O-])o3)cc2Cl)CC1 | x | -89.2 | x | -88.0* | 6.4
Cc1ccc2sc(N(CCCN(C)C)C(=O)c3ccc(S(=O)(=O)N4CCCCCC4)cc3)nc2c1C | x | -5.4 | x | -2.4 | 56.6*
Cc1ccccc1NC(=O)CCC(=O)N/N=C/c1ccc(F)cc1 | -2.8 | -16.3 | 0.1 | -1.4 | 7.4
Cc1ccc(-n2nc(C)c(/C=N/NC(=O)c3cccnc3)c2Cl)cc1 | 56.7* | 12.1 | -0.2 | 3.7 | 3.8
O=C(NC(=S)N1CCCCC1)c1cccs1 | 54.9* | -55.8 | 0.0 | u | -11.8
CCN(CC)CC(C)(C)NS(=O)(=O)c1ccc(Cl)cc1 | 70.8* | 5.1 | 0.0 | -5.6 | 4.8
N=c1c(C(=O)NCc2ccc(F)cc2)cc2c(=O)n3ccccc3nc2n1Cc1cccnc1 | 70.9* | -4.2 | 0.4 | -0.2 | 69.8*
CCN(CC)CC(O)COc1ccccc1C(=O)CCc1ccccc1 (configuration not stated) | 94.8* | -3.5 | 0.1 | -7.6 | 3.7
COc1cc(OC)cc(C(=O)N[C@H](C(=O)NCc2cccs2)C(C)C)c1 | 9.7 | 6.4 | 0.2 | -1.0 | -3.5
O=C(COC(=O)C1(c2ccccc2F)CCCC1)N1CCc2ccccc21 | -2.9 | -64.4 | -0.2 | -61.4* | 9.7
O=C(NNC(=O)C1CCN(S(=O)(=O)c2cccc(C(F)(F)F)c2)CC1)C1CC1 | -2.9 | -11.5 | -0.2 | -8.0 | 8.7
OCCN1CCN(c2nc(-c3ccccc3)c3cc(Br)ccc3n2)CC1 | x | -11.9 | x | 0.8 | 45.3
COCCNC(=O)/C(C#N)=C/C(C)=C/c1ccccc1 | 73.5* | -0.3 | -0.2 | -1.0 | -12.4
COc1ccc(CN2CCSCC2)c(C)c1C | x | 26.4 | x | 1.2 | -8.3
CCOC(=O)C1=C(C)N=c2s/c(=C/c3cccc([N+](=O)[O-])c3O)c(=O)n2C1c1ccccc1 (configuration not stated) | x | 7.5 | x | -4.4 | 11.4
Cn1c(=N)n(CC(O)c2cccc3ccccc23)c2ccccc21 (configuration not stated) | 101.8* | -10.8 | -0.6 | -6.5 | 14.2
COc1ccc(C(=O)Nc2ccc(Cc3ccncc3)cc2)cc1Br | 1.5 | -28.6 | 0.1 | -0.8 | 0.6
COCCN1C(=O)/C(=C/c2ccc(N3CCCC3)cc2C)SC1=S | 24.0 | 8.8 | -0.3 | -6.8 | 19.8
OCc1nc2ccccc2n1Cc1ccc(Cl)cc1 | x | 4.1 | x | -0.9 | -10.4
COc1cc(C)c(NC(=O)Cc2ccsc2)cc1OC | x | 1.1 | x | -8.5 | 12.1
CCOc1ccc(NC(=O)CCN2CCN(S(=O)(=O)c3cc(Cl)ccc3OC)CC2)cc1 | 98.9* | -17.5 | -0.5 | 6.3 | 21.6
Nc1c2c(nc3ccn(Cc4ccccc4)c(=O)c13)CCC2 | 89.4* | 16.3 | -0.3 | -1.1 | 22.5
Cc1ccc(NC(=O)/C(=C/c2ccco2)c2ccccc2)c(C)c1 | 47.7 | -48.3 | -0.3 | -36.6 | 1.1
O=C(NCCCN1CCN(CCCNC(=O)c2cccc([N+](=O)[O-])c2)CC1)c1cccc([N+](=O)[O-])c1 | 32.1 | 5.2 | -0.4 | -7.3 | 56.0*
COc1ccc(-c2nsc(SCC(=O)NCc3ccc4c(c3)OCO4)n2)cc1 | 98.8* | 22.8 | -0.4 | 1.2 | 13.7
O=C(C1CC1)N1CCc2cc(Br)cc(S(=O)(=O)NCCCN3CCCC3)c21 | 99.2* | 14.9 | -0.5 | -4.8 | -0.1
Cc1cc(Nc2ccccc2Cl)n2nnnc2n1 | 87.2* | -20.4 | 0.6 | -7.0 | -8.1
COCCOc1cc(Nc2nnc(C(F)(F)F)s2)c(Cl)cc1Cl | 63.4* | 16.0 | 1.2 | 2.2 | -4.2
